Assay results published in publication PMC11027041 (RSC Advances, 2024).
Blank lines part the entries; values can stand above or below the compound they belong to.

What was measured:
HDAC1 = HDAC1 (Homo sapiens, UniProt Q13547); assay: In vitro HDAC enzyme assay; format: biochemical; settings: for inhibition at 0.5 µM: read-out: Inhibition% (inhibition rate, IR) against HDAC1, at a concentration of 500 nM
[1] = system: colon cancer cell line HCT-116; assay: Cell viability assay; format: cell-based; settings: Homo sapiens, HCT-116, 72 h, read-out: Antiproliferative IC50 HCT116
[2] = system: melanoma cell line SK-MEL-2; assay: Cell viability assay; format: cell-based; settings: Homo sapiens, SK-MEL-2, 72 h, read-out: Antiproliferative IC50 SK-MEL-2
[3] = system: normal bone marrow cells HS-5; assay: Cell viability assay; format: cell-based; settings: 72 h, read-out: Antiproliferative IC50 HS-5
Method in brief: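 Cells grown in IMDM with 20% FBS, 100 U per mL penicillin and 100 μg per mL streptomycin, then plated in 96-well format. Test compound exposure was 72 h. Alamar blue solution (1 mM, as added) was then applied for a further 5–6 h, and […] was read at 530/590 nm. Data were normalized to vehicle, as means of three independent measurements (standard errors <20%), and IC50 was calculated.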

Chain of HDAC1 (Q13547 whole entry): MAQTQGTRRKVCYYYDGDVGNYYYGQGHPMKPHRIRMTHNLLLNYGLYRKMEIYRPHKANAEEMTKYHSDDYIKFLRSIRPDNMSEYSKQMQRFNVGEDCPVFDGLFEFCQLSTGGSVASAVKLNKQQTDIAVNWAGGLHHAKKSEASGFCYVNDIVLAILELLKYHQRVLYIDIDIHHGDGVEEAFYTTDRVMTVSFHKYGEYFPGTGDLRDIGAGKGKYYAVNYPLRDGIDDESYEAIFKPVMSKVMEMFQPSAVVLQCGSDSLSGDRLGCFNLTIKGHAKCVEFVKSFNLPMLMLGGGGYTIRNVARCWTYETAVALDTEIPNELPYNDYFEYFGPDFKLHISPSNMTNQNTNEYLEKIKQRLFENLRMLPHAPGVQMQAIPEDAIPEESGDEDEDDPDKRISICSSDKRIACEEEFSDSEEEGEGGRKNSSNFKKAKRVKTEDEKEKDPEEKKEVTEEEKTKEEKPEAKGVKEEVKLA

IC50 (HDAC1): 0.0104 ± 0.00065 µM | inhibition at 0.5 µM (HDAC1; duplicate): 98.2% | IC50 [1]: 3.2 ± 0.09 µM | IC50 [2]: 3.16 ± 0.08 µM
Compound: O=C(CCCCCCNC(=O)[C@H]1Cc2c([nH]c3ccccc23)[C@H](C2CC2)N1Cc1ccccc1)NO [Compound 13g, (1S,3R)-2-Benzyl-1-cyclopropyl-N-(7-(hydroxyamino)-7-oxoheptyl)-2,3,4,9-tetrahydro-1H-pyrido[3,4-b]indole-3-carboxamide]
IC50 [3]: > 50 µM

inhibition at 0.5 µM (HDAC1; duplicate): 40.8%
Compound: COc1ccc(CN2[C@H](C)c3[nH]c4ccccc4c3C[C@H]2C(=O)NCCCCCCC(=O)NO)cc1 [Compound 9f, (1R,3S)-N-(7-(Hydroxyamino)-7-oxoheptyl)-2-(4-methoxybenzyl)-1-methyl-2,3,4,9-tetrahydro-1H-pyrido[3,4-b]indole-3-carboxamide]

inhibition at 0.5 µM (HDAC1; duplicate): 58.1%
Compound: COc1ccc(CN2[C@H](C)c3[nH]c4ccccc4c3C[C@H]2C(=O)NCCCCCC(=O)NO)cc1 [Compound 9e, (1R,3S)-N-(6-(Hydroxyamino)-6-oxohexyl)-2-(4-methoxybenzyl)-1-methyl-2,3,4,9-tetrahydro-1H-pyrido[3,4-b]indole-3-carboxamide]

IC50 (HDAC1): 0.0224 ± 0.00084 µM | inhibition at 0.5 µM (HDAC1; duplicate): 91.4% | IC50 [1]: 4.22 ± 0.12 µM | IC50 [2]: 5.7 ± 0.12 µM
Compound: COc1ccc(CN2[C@@H](C(=O)NCCCCCCC(=O)NO)Cc3c([nH]c4ccccc34)[C@@H]2C)cc1 [Compound 13f, (1S,3R)-N-(7-(Hydroxyamino)-7-oxoheptyl)-2-(4-methoxybenzyl)-1-methyl-2,3,4,9-tetrahydro-1H-pyrido[3,4-b]indole-3-carboxamide]
IC50 [3]: > 50 µM

inhibition at 0.5 µM (HDAC1; duplicate): 77.3%
Compound: O=C(CCCCCCNC(=O)[C@@H]1Cc2c([nH]c3ccccc23)[C@@H](C2CC2)N1)NO [Compound 9i, (1R,3S)-1-Cyclopropyl-N-(7-(hydroxyamino)-7-oxoheptyl)-2,3,4,9-tetrahydro-1H-pyrido[3,4-b]indole-3-carboxamide]

inhibition at 0.5 µM (HDAC1; duplicate): 72.5%
Compound: COc1ccc([C@@H]2N[C@@H](C(=O)NCCCCCCC(=O)NO)Cc3c2[nH]c2ccccc32)cc1OC [Compound 13j, (1S,3R)-1-(3,4-Dimethoxyphenyl)-N-(7-(hydroxyamino)-7-oxoheptyl)-2,3,4,9-tetrahydro-1H-pyrido[3,4-b]indole-3-carboxamide]

inhibition at 0.5 µM (HDAC1; duplicate): 65.4%
Compound: O=C(CCCCCCNC(=O)[C@@H]1Cc2c([nH]c3ccccc23)[C@@H](c2ccc(Cl)cc2)N1)NO [Compound 9g, (1R,3S)-1-(4-Chlorophenyl)-N-(7-(hydroxyamino)-7-oxoheptyl)-2,3,4,9-tetrahydro-1H-pyrido[3,4-b]indole-3-carboxamide]

inhibition at 0.5 µM (HDAC1; duplicate): 51.3%
Compound: O=C(CCCCCNC(=O)[C@H]1Cc2c([nH]c3ccccc23)[C@H](c2ccc(Cl)cc2)N1)NO [Compound 13h, (1S,3R)-1-(4-Chlorophenyl)-N-(6-(hydroxyamino)-6-oxohexyl)-2,3,4,9-tetrahydro-1H-pyrido[3,4-b]indole-3-carboxamide]

inhibition at 0.5 µM (HDAC1; duplicate): 31.8%
Compound: COc1ccc(CN2Cc3[nH]c4ccccc4c3C[C@H]2C(=O)NCCCCCCC(=O)NO)cc1 [Compound 9a, (S)-N-(7-(Hydroxyamino)-7-oxoheptyl)-2-(4-methoxybenzyl)-2,3,4,9-tetrahydro-1H-pyrido[3,4-b]indole-3-carboxamide]

IC50 [1]: 3.87 ± 0.11 µM | IC50 [2]: 4.5 ± 0.14 µM
Compound: O=C(CCCCCCNC(=O)c1cnc(N(c2ccccc2)c2ccccc2)nc1)NO [ACY-1215, reference compound]

inhibition at 0.5 µM (HDAC1; duplicate): 23.2%
Compound: COc1ccc([C@H]2N[C@H](C(=O)NCCCCCC(=O)NO)Cc3c2[nH]c2ccccc32)cc1 [Compound 9b, (1R,3S)-N-(6-(Hydroxyamino)-6-oxohexyl)-1-(4-methoxyphenyl)-2,3,4,9-tetrahydro-1H-pyrido[3,4-b]indole-3-carboxamide]

inhibition at 0.5 µM (HDAC1; duplicate): 39.6%
Compound: O=C(CCCCCNC(=O)[C@@H]1Cc2c([nH]c3ccccc23)[C@@H](c2ccccc2)N1)NO [Compound 9d, (1R,3S)-N-(6-(Hydroxyamino)-6-oxohexyl)-1-phenyl-2,3,4,9-tetrahydro-1H-pyrido[3,4-b]indole-3-carboxamide]

inhibition at 0.5 µM (HDAC1; duplicate): 49.2%
Compound: COc1ccc([C@@H]2N[C@@H](C(=O)NCCCCCC(=O)NO)Cc3c2[nH]c2ccccc32)cc1 [Compound 13b, (1S,3R)-N-(6-(Hydroxyamino)-6-oxohexyl)-1-(4-methoxyphenyl)-2,3,4,9-tetrahydro-1H-pyrido[3,4-b]indole-3-carboxamide]

inhibition at 0.5 µM (HDAC1; duplicate): 66% | IC50 [1]: 7.55 ± 0.18 µM | IC50 [2]: 7.84 ± 0.26 µM
Compound: O=C(CCCCCCNC(=O)[C@H]1Cc2c([nH]c3ccccc23)[C@H](c2ccc(Cl)cc2)N1)NO [Compound 13i, (1S,3R)-1-(4-Chlorophenyl)-N-(7-(hydroxyamino)-7-oxoheptyl)-2,3,4,9-tetrahydro-1H-pyrido[3,4-b]indole-3-carboxamide]
IC50 [3]: > 50 µM

inhibition at 0.5 µM (HDAC1; duplicate): 41.3%
Compound: COc1ccc([C@H]2N[C@H](C(=O)NCCCCCCC(=O)NO)Cc3c2[nH]c2ccccc32)cc1 [Compound 9c, (1R,3S)-N-(7-(Hydroxyamino)-7-oxoheptyl)-1-(4-methoxyphenyl)-2,3,4,9-tetrahydro-1H-pyrido[3,4-b]indole-3-carboxamide]

inhibition at 0.5 µM (HDAC1; duplicate): 46.5%
Compound: COc1ccc([C@H]2N[C@H](C(=O)NCCCCCCC(=O)NO)Cc3c2[nH]c2ccccc32)cc1OC [Compound 9h, (1R,3S)-1-(3,4-Dimethoxyphenyl)-N-(7-(hydroxyamino)-7-oxoheptyl)-2,3,4,9-tetrahydro-1H-pyrido[3,4-b]indole-3-carboxamide]

inhibition at 0.5 µM (HDAC1; duplicate): 44.3%
Compound: COc1ccc(CN2Cc3[nH]c4ccccc4c3C[C@@H]2C(=O)NCCCCCCC(=O)NO)cc1 [Compound 13a, (R)-N-(7-(Hydroxyamino)-7-oxoheptyl)-2-(4-methoxybenzyl)-2,3,4,9-tetrahydro-1H-pyrido[3,4-b]indole-3-carboxamide]

IC50 (HDAC1): 0.0536 ± 0.0025 µM | inhibition at 0.5 µM (HDAC1; duplicate): 84.8% | IC50 [1]: 8.34 ± 0.24 µM | IC50 [2]: 9.65 ± 0.46 µM
Compound: COc1ccc(CN2[C@@H](C(=O)NCCCCCC(=O)NO)Cc3c([nH]c4ccccc34)[C@@H]2C)cc1 [Compound 13e, (1S,3R)-N-(6-(Hydroxyamino)-6-oxohexyl)-2-(4-methoxybenzyl)-1-methyl-2,3,4,9-tetrahydro-1H-pyrido[3,4-b]indole-3-carboxamide]
IC50 [3]: > 50 µM

IC50 (HDAC1): 0.047 ± 0.00125 µM | Inhibition% (inhibition rate, IR) against HDAC1 (HDAC1; at a concentration of 500 nM, duplicate, 0.5 µM): 81.6% | inhibition at 0.5 µM (HDAC1; duplicate): 66%
Compound: COc1ccc([C@@H]2N[C@@H](C(=O)NCCCCCCC(=O)NO)Cc3c2[nH]c2ccccc32)cc1 [Compound 13c, (1S,3R)-N-(7-(Hydroxyamino)-7-oxoheptyl)-1-(4-methoxyphenyl)-2,3,4,9-tetrahydro-1H-pyrido[3,4-b]indole-3-carboxamide]
